One compound from ChEMBL document CHEMBL1123129, “Hypolipidemic activity of indan-1,3-dione derivatives in rodents” (J Med Chem, 1985) can be followed below.

Data set [1] has as its target T1, ATP-citrate synthase (Mus musculus) (UniProt Q91V92).
T1 sequence (whole entry): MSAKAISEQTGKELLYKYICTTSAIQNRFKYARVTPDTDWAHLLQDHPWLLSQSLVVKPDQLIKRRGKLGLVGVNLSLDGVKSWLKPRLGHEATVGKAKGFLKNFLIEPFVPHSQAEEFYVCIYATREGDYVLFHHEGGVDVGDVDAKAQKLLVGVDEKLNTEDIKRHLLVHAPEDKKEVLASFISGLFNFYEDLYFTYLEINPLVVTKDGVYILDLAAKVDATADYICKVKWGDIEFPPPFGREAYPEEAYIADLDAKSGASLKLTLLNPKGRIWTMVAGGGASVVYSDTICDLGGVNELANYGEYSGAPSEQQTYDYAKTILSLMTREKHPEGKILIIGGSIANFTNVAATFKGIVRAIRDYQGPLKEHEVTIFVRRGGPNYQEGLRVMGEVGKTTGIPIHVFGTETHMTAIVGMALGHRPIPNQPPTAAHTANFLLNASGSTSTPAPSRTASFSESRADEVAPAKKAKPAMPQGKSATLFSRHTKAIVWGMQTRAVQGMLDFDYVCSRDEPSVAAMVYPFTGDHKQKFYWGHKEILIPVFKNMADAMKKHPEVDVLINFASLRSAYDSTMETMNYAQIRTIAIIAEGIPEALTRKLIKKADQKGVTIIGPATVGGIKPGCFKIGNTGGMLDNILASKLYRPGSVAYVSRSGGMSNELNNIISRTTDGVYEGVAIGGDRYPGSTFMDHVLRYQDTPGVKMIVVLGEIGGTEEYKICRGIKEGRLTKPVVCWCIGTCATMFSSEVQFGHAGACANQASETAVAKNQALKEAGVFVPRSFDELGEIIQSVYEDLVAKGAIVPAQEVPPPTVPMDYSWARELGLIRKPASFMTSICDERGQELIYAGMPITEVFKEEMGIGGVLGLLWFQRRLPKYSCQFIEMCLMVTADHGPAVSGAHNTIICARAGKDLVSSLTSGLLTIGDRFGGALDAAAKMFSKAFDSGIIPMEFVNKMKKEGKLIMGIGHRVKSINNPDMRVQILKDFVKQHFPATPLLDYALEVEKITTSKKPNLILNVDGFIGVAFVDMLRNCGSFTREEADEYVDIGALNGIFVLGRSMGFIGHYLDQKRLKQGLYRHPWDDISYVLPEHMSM
In words: In Vitro evaluation for the CF1 liver enzyme activity on ATP-Citrate Lyase exchange at concentration 200 uM. The procedure, abridged: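 Liver was taken from CF1 male mice and made into 10% homogenates, which were incubated with test compound at 50, 100 or 200 µM. Each enzyme was assayed by its literature method, and protein was measured by Lowry. N = 6. Activity is expressed as % of untreated control ± SD.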

Data set [2] concerns the target T1, ATP-citrate synthase (Mus musculus). The data set can be described thus: In Vivo effect for the hypolipidemic activity on ATP-Citrate Lyase in CF1 mice after 16 days administered orally at a dose of 60 mg/kg. It is filed as organism-based. On the set-up: dose 60 mg/kg. The procedure, abridged: (§1)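 CF1 male mice are dosed orally at 10–60 mg/kg per day for 16 days, with 1% CMC as the control vehicle. Liver is homogenized at 10% in 0.25 M sucrose + 0.001 M EDTA, pH 7.2. Enzymes are assayed by literature methods, with Lowry protein. Activity is given as % of control (X ± SD, N = 6), with p from Student's t test.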

Data set [3] shares this target. In words: In Vivo effect for the hypolipidemic activity on ATP-Citrate Lyase in CF1 mice after 16 days of oral administration at a dose of 20 mg/kg. The arrangement: dose 20 mg/kg. It is filed as organism-based. The procedure, abridged: as §1
Data set [4] deals with T2, Cholesterol 7-alpha-hydroxylase (Cytochrome P450 7A1) (Mus musculus, UniProt Q64505). In words: In vivo effect on Cholesterol 7-alpha-hydroxylase activity in CF1 mice after 16 days at 10 mg/kg oral dose. Conditions: read-out: Control. The arrangement: dose 10 mg/kg, route oral. It is filed as functional, organism-based. The procedure, abridged: as §1
T2 sequence (Q64505 whole entry): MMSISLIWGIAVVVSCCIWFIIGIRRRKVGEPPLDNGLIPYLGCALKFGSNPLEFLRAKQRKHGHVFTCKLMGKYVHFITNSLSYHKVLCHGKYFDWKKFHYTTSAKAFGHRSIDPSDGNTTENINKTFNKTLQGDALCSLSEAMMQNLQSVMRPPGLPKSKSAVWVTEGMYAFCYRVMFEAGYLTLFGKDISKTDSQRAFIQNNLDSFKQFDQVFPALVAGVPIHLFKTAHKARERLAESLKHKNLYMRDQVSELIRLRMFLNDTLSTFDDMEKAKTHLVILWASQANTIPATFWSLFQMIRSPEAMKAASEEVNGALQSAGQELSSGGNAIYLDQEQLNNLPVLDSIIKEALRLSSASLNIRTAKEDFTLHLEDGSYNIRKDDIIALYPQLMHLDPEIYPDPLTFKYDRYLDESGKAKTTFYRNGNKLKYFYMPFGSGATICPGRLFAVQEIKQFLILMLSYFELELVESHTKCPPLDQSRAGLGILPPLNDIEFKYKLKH
Data set [5] has as its target T2, Cholesterol 7-alpha-hydroxylase (Cytochrome P450 7A1). In words: In vitro percent Cholesterol 7-alpha-hydroxylase activity in mouse CF1 liver microsomes at 100 uM. The settings on record: read-out: Control. The arrangement: species or system Microsome. The procedure, abridged: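 Mouse liver enzymes assayed in vitro on 10% homogenates of CF1 male mouse liver, with test drug added at 50–200 μM. Each enzyme follows a published procedure. Protein is measured by Lowry. Activity is given as % of untreated control (X ± SD, N = 6).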
(Liver microsomes are a subcellular fraction often used to study metabolism.)

The subject of data set [6] is Rattus norvegicus. In words: Compound was evaluated for the hypolipidemic activity at 20 mg/kg per day orally for 14 days on phospholipids content in rat small intestine. Format: functional. The settings on record: route oral. The procedure, abridged: (§2)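 Male Sprague–Dawley rats were dosed orally for 14 days. Liver, small intestine and a 24-h fecal collection were lipid-extracted. Extracts were assayed for cholesterol (modified Liebermann–Burchard), triglyceride (enzymatic kit), neutral lipids, phospholipids and protein. Values are % of 1% CMC vehicle control, mean ± SD, N = 6.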

Data set [7] concerns Rattus norvegicus. In words: Compound was evaluated for the hypolipidemic activity at 20 mg/kg per day orally for 14 days on phospholipids content in rat lipoprotein chylomicron. Conditions: route oral. Format: functional. The procedure, abridged: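 Male Sprague–Dawley rats (~300 g) were dosed orally each day. Blood was drawn from the abdominal vein. Lipoprotein fractions (chylomicron, VLDL, LDL, HDL) were separated by the Hatch–Lees and Havel methods. Each fraction was assayed for cholesterol, triglyceride (enzymatic kit), neutral lipids, phospholipids and Lowry protein. Values are % of 1% CMC vehicle control, N = 6.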

Data set [8] relates to Rattus norvegicus. The data set can be described thus: Compound was evaluated for the hypolipidemic activity at 20 mg/kg per day orally for 14 days on neutral lipid content in rat liver. Format: functional. Conditions: route oral. The procedure, abridged:
as §2

For the compound `COc1ccc(C2C(=O)c3ccccc3C2=O)cc1` [ANISINDIONE], the Control in data set [1] turned out to be 52%; in data set [2], 93%; in data set [3], 43%; with Rattus norvegicus [6] it was 136%; with Rattus norvegicus [7], 135%; in the data set with Rattus norvegicus [8] it was 84%. Besides, the activity at 384 h in data set [4] turned out to be 52%. Moreover, the activity at 100 µM in data set [5] was found to be 144%.
